The subject of data set [1] is Hepatocellular carcinoma (HePG2). The experiment in a line: In vitro antitumor MTT assay, HePG2. In kind it is cell-based, human. In general terms: Tetrazolium assays rely on reduction of a dye to a coloured formazan, in cell work by metabolically active cells.
Data set [2] concerns Epitheliod Carcinoma Cervix cancer (Hela). The experiment in a line: In vitro antitumor MTT assay, Hela. Conditions: read-out: In vitro cytotoxicity IC50 Hela.
In data set [3] the test system is Human prostate cancer (PC3). The experiment in a line: In vitro antitumor MTT assay, PC3. The following applies: read-out: In vitro cytotoxicity IC50 PC3. In kind it is cell-based.
Data set [4] concerns Mammary gland Breast cancer (MCF-7). Kind of data set: In vitro antitumor MTT assay, MCF-7.
Data set [5] concerns HePG2, MCF-7, Hela and PC3 cell lines. The experiment in a line: In vitro antitumor MTT assay, range over the four cell lines. In kind it is cell-based. The following applies: Homo sapiens, read-out: IC50 range towards the four cell lines.
In another data set the test system is Bacillus cereus UW85. The experiment in a line: Minimal inhibitory concentration, B. cereus. In kind it is cell-based. Conditions: broth dilution, 37 °C 18 h.
Data set [6] deals with Staphylococcus aureus ATCC 29213. The experiment in a line: Minimal inhibitory concentration, S. aureus. In kind it is cell-based. Conditions: broth dilution, 37 °C 18 h. In general terms: Broth dilution looks for growth in wells or tubes with falling amounts of substance.
In data set [7] the test system is Human lung fibroblast (WI38) cell line. The experiment in a line: In vitro cytotoxicity against human normal cells. Conditions: WI-38, read-out: IC50 against WI38 normal cells. Format: cell-based.
Data set [8] concerns MCF-7 cells. Kind of data set: Cell cycle arrest analysis. In kind it is cell-based, human.
Data set [9] has as its system MCF-7 cells. Kind of data set: Detection of apoptosis. Format: cell-based, human. Conditions: MCF-7, 24 h.
Data set [10] concerns Pseudomonas aeruginosa PAO1. The experiment in a line: Minimal inhibitory concentration, P. aeruginosa. In kind it is cell-based. Conditions: broth dilution, 37 °C 18 h. The method, boiled down: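 Broth microdilution with serial 1:1 dilutions of test compound in Mueller Hinton broth. Wells are inoculated with bacterial suspension at 5 × 10^6 CFU/ml, and ampicillin/clavulanic acid serves as the positive control. Plates incubate at 37 °C for 18 h. MIC is the lowest concentration with no visible growth.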

For the next data set, the system named is Candida albicans CS351. Kind of data set: Minimal inhibitory concentration, C. albicans. Format: cell-based. The following applies: broth dilution, 37 °C 18 h.
The mark [11] stands for this setting: Homo sapiens, HepG2, read-out: In vitro cytotoxicity IC50 HePG2.
Where [12] appears, read: Homo sapiens, MCF7, read-out: In vitro cytotoxicity IC50 MCF-7.
Where [13] appears, read: read-out: In vitro cytotoxicity IC50 HePG2, MTT, Mean ± SD, n = 3.
The mark [14] stands for this setting: read-out: In vitro cytotoxicity IC50 MCF-7, MTT, Mean ± SD, n = 3.

Where two headings read alike, the source gives them in different places.

For the molecule `C/C(=N\N=C\c1cccc(Cl)c1)c1cc2ccccc2o1` [Compound 23, (E)-1-(1-(benzofuran-2-yl)ethylidene)-2-((E)-3-chlorobenzylidene)hydrazine], the IC50 (in general, the midpoint of a concentration-inhibition curve) is 86.5 ± 4.3 µM in data set [1] (setting [11]); over 100 µM in data set [2] (Homo sapiens, HeLa); 91.8 ± 4.9 µM in data set [3] (Homo sapiens); over 100 µM in data set [4] (setting [12]).

In the case of `COc1cccc2c1C(=O)c1c(O)c3c(c(O)c1C2=O)C[C@@](O)(C(=O)CO)C[C@@H]3O[C@H]1C[C@H](N)[C@H](O)[C@H](C)O1` [DOX, doxorubicin, reference compound], the IC50 in data set [5] is 4.17 to 8.87 µM.

Take `C/C(=N\N=C\c1ccc([N+](=O)[O-])cc1)c1cc2ccccc2o1` [Compound 22, (E)-1-(1-(benzofuran-2-yl)ethylidene)-2-((E)-4-nitrobenzylidene) hydrazine]: the 50% inhibitory concentration (IC50) in [1] (setting [11]) was 77.4 ± 3.9 µM; in data set [2] (Homo sapiens, HeLa), over 100 µM; in data set [3] (Homo sapiens), over 100 µM; in data set [4] (setting [12]), 88.5 ± 4.6 µM.

In the case of “(E)-3-(benzofuran-2-yl)-3-hydroxy-2-((E)-(3-methylphenyl) diazenyl)acrylaldehyde [Compound 16]”, in the data set on Bacillus cereus UW85, the “Minimal inhibitory concentration B. cereus” value worked out at 128 µg/mL. Besides, the IC50 in [1] (setting [13]) stood at 52.3 ± 3.1 µM; in data set [2] (MTT, Mean ± SD, n = 3), 69.4 ± 4 µM; in data set [3] (MTT, Mean ± SD, n = 3), 63.3 ± 3.9 µM; in [4] (setting [14]), 66.2 ± 3.9 µM. Moreover, the “Minimal inhibitory concentration S. aureus” value in data set [6] came to 64 µg/mL.

Take `COc1ccc(/N=N/C(C=O)=C(/O)c2cc3ccccc3o2)cc1` [Compound 13, (E)-3-(benzofuran-2-yl)-3-hydroxy-2-((E)-(4-methoxyphenyl)diazenyl)acrylaldehyde]: the IC50 in data set [7] turned out to be 83.5 µM.

For the molecule `CCOC(=O)Cc1csc(N/N=C(\C)c2cc3ccccc3o2)n1` [Compound 9, Ethyl (E)-2-(2-(2-(1-(benzofuran-2-yl)ethylidene)hydrazineyl)thiazol-4-yl)acetate], the Cell cycle comment result in the data set on MCF-7 cells [8] is “pre-G1 apoptosis and cell growth arrest at G2/M”. For the same molecule, the IC50 in data set [5] fell in the range of 6.55 to 13.1 µM. For the same molecule, the “late apoptotic induction compared to control cells” value in the data set with MCF-7 cells [9] is 54 fold. In addition, the late apoptotic induction in the data set with MCF-7 cells [9] (control 0.15%) turned out to be 8.1%.

Turning to “(E)-3-(benzofuran-2-yl)-3-hydroxy-2-((E)-(2-methylphenyl) diazenyl)acrylaldehyde [Compound 17]”, the “Minimal inhibitory concentration B. cereus” value with Bacillus cereus UW85 was determined as 256 µg/mL. For the same molecule, the “Minimal inhibitory concentration P. aeruginosa” value in [10] was 512 µg/mL. In addition, the IC50 in data set [1] (setting [13]) came out at 72.4 ± 3.5 µM; in [2] (MTT, Mean ± SD, n = 3) it was 75 ± 4.2 µM; in data set [3] (MTT, Mean ± SD, n = 3), 77.6 ± 4.3 µM; in [4] (setting [14]), 83.6 ± 4.3 µM. Also, the “Minimal inhibitory concentration S. aureus” value in data set [6] is 8 µg/mL. Also, in the data set with Candida albicans CS351, the “Minimal inhibitory concentration C. albicans” value turned out to be 512 µg/mL.

`C/C(=N\Nc1nc(C)cs1)c1cc2ccccc2o1` [Compound 11, (E)-2-(2-(1-(benzofuran-2-yl)ethylidene)hydrazineyl)-4-methylthiazole]: the IC50 in data set [5] was 4 to 8.99 µM.

As for “(E)-2-(2-(1-(benzofuran-2-yl)ethylidene)hydrazineyl)-4-(benzofuran-5-yl)thiazole [Compound 10]”, the IC50 in data set [1] (setting [13]) came to 21.2 ± 1.8 µM; in data set [2] (MTT, Mean ± SD, n = 3), 24.1 ± 2.1 µM; in [3] (MTT, Mean ± SD, n = 3) it was 34.2 ± 2.6 µM; in data set [4] (setting [14]) it was 25.6 ± 2.2 µM.

Take `C/C(=N\Nc1nc(-c2ccccc2)cs1)c1cc2ccccc2o1` [Compound 8, (E)-2-(2-(1-(benzofuran-2-yl)ethylidene)hydrazinyl)-4-(4-phenyl)thiazole]: in the data set with MCF-7 cells [8], the Cell cycle comment entry is “pre-G1 apoptosis and cell growth arrest at G2/M”. For the same molecule, the IC50 in data set [5] is 8.49 to 16.7 µM. For the same molecule, in the data set on MCF-7 cells [9], the “late apoptotic induction compared to control cells” value is recorded as 98 fold.

The values are drawn from PMC7902087 (Bioorganic & medicinal chemistry, 2020).
